The campaign covered roughly 51,000 compounds. About 150 (0.29%) were called active. This is one part of a sample in which actives are shown more often than they occur.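 How the source made its calls: active means both repeat wells score below -2 in polarization z-score versus plate sample wells, excluding overly bright wells; inactive means the rest.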
system: LANA (ORF73) N-terminal peptide binding to nucleosomes, Human herpesvirus 8; test: inhibitors of KSHV LANA-nucleosome binding, primary screen, biochemical, fluorescence polarization, FITC-LANA1-23, chicken nucleosomes (AID 720717); conditions: FITC-LANA1-23 / chicken nucleosome fluorescence polarization; active compounds read low
Method in brief: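 Material: Purified chicken nucleosomes with FITC-labelled LANA N-terminal peptide (1-23) | Reagent: 50 nM FITC-LANA1-23 probe | Medium: TEN-BT buffer, pH 7.5 | Times: 10–45 min incubation at room temperature | Detection: Fluorescence polarization | Replication: Duplicates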

z-score, inactive:
COc1ccc(CCN(C)C2CCNCC2)cc1OC -0.052, O=C(O)COc1ccc(CN2CCCC2)cc1 0.199, O=C(Nc1ccc(-c2cn3cccnc3n2)cc1)C1CCCC1 0.642, CC(=O)Oc1cc(-c2ccccc2)nn1C 0.038, COc1ccc(C2C3=C(CCCC3=O)N(CC(=O)O)C3=C2C(=O)CCC3)cc1 1.54, Cc1cc(OCCN2CCOCC2)nc(N2CCOCC2)n1 0.348, O=C(O)c1cccc2c1C(=O)N(C1CCCC1)C2 0.735, COC(=O)c1nnn(-c2nonc2N)c1CN1C(=O)c2ccccc2C1=O -0.366, COC(=O)CSc1nc(-c2ccccc2)cc(C)c1C#N -0.143, CCCN(CCC)C(=O)Cn1ncn2c(cc3ccccc32)c1=O 0.518, O=C(C1CCN(Cc2cnn(-c3ccccc3)c2-n2cccc2)CC1)N1CCC2(CC1)OCCO2 0.0245, CN(Cc1ccccc1)C1(O)C(=O)Nc2c(C(F)(F)F)cccc21 (stereo unspecified) 0.254, N#Cc1c(F)cccc1NC(=O)CN1CCCCC1 -0.136, NCc1cc(C2CC2)n[nH]1 -0.734, CCN1C(=O)C2C(c3cccs3)NC(C)(C(=O)OC)C2C1=O (stereo unspecified) -0.124, Cc1ccc2c(c1)-c1onc(C(=O)N3CCCCC3)c1CO2 -1.74, CCc1c(C)nc2c(OC)cccc2c1Cl -0.847, CCC(=O)NC1CC(=O)N(c2ccc(F)cc2)C1 (stereo unspecified) -0.098, COc1ccc(NC(=O)c2cn(-c3ccccc3)nc2SC)cc1 -0.623, O=C(c1cnc2sc(N3CCCCC3)nn2c1=O)N1CCCC1 -0.108, Cc1ccc(C(=O)NC(C(=O)O)c2ccccc2)cc1 (stereo unspecified) 0.558, Cc1[nH][nH]c(=O)c1C(c1cccc(Cl)c1)C(C#N)C#N (stereo unspecified) -0.349, COCCNC(=O)c1cccc(OC(C)C)c1 0.494, CCCc1cc(SCC(=O)O)n2c(nc3ccccc32)c1C#N -0.397, CCC(=O)N1CCc2cc(S(=O)(=O)NCC(OC)OC)ccc21 0.461, COc1ccc(CCN2C(=O)CSC2c2ccc3cccc(O)c3n2)cc1OC (stereo unspecified) 1.12, C(=N\N(Cc1ccccc1)Cc1ccccc1)/c1ccco1 -1.14, O=C(CN1Cc2ccccc2C1=O)N1CC=C(c2ccccc2)CC1 -0.481, Cc1cc(C)n(C(C)CC(=O)Nc2ccc(CN3CCC(C)CC3)cc2)n1 (stereo unspecified) -0.62, CC(=O)N1CCC(N(c2ccc3c(c2)OCO3)S(=O)(=O)c2ccccc2)CC1 0.764, O=C1OC(c2ccco2)=N/C1=C1/C=C(c2cccs2)Oc2ccccc21 -0.0915, CC1CCC(NC(=O)CCCn2ncn3c(cc4occc43)c2=O)CC1 (stereo unspecified) 0.64, CCOC(=O)c1nn(-c2ccccc2)c(C(=O)OCC)c1N(C(=O)CC)C(=O)CC -0.275, O=C(NCc1ccccn1)c1ccc2c(c1)CCN2S(=O)(=O)c1ccc(Cl)cc1 -0.107, CCNC(=S)N1CCN(CCN=CC2=C(O)CC(C)(C)CC2=O)CC1 0.296, Cc1ccc2cc(CN(CCN3CCCC3)C(=O)NC3CCCCC3)c(=O)[nH]c2c1C 0.448, Cc1cccc2cnn(CC(=O)N3CCc4ccccc4C3)c12 0.198, Cc1ccc(C(=O)CSc2nnc3[nH]c(=O)c(C)nn23)cc1 -1.31, Cc1ccc(-c2nc3scc(CCNC(=O)Cc4ccccc4)n3n2)cc1 -0.82, Cc1ccc2c(n1)sc1c(=O)n(-c3ccccc3)nnc12 0.192, Cc1ccc(C(CC(=O)O)c2ccccc2)c(O)c1 (stereo unspecified) 0.53, Cc1cc2c(cc1S(=O)(=O)CCC(=O)N1CCCC1)OCC(=O)N2 -1.11, Cn1ncc(Br)c1-c1cccc(NC(=O)COCC(=O)O)c1 -1.14, CC(Sc1nnc(COc2ccccc2)n1-c1ccccc1)C(=O)O (stereo unspecified) 0.582, O=C1c2ccccc2C(=O)N1CNc1ccc(I)cc1 -0.239, CC(=O)N1c2ccccc2NC(=O)C1CC(=O)Nc1cccc(C)c1 (stereo unspecified) 2.28, CCn1c(N2CCN(C(=O)Nc3ccc(Cl)c(C(F)(F)F)c3)CC2)nc2ccccc21 -1.36, COc1cccc(NC(=O)c2cc(-c3cccc(OC)c3)n[nH]2)c1 -1.44, Cc1ccc(C2=Nc3ccccc3N(CC(=O)Nc3ccc4c(c3)OCO4)C(=O)C2)cc1 -1.02, CCCCSC1=NC(=O)CC(=O)N1 -1.46, COc1cc(Br)cc(/C=N/O)c1O -0.372
